≈ marks a conversion by molar mass, not a printed value. Calls of active or inactive are those of the source. The rule behind the calls is not given here.
Assays:
[1] = Volume of distribution in Beagle dog at 2 mg/kg, po and 0.5 mg/kg, iv; format: ADME, organism-based, Canis lupus familiaris; conditions: in vivo
How it was run: (§1)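 PK in Sprague-Dawley rats (iv solution in DMSO via an indwelling jugular cannula, or oral suspension in aqueous methylcellulose/Methocel) and beagle dogs (iv and oral given crossover, same vehicles). Plasma levels by LC-MS. F from oral versus iv dose-normalized AUC. Average of at least two animals; rat values within 25% of the mean.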

[2] = Plasma clearance in Sprague-Dawley rat at 10 mg/kg, po and 2 mg/kg, iv; format: ADME, organism-based; how it was run: as §1
[3] = Plasma clearance in Beagle dog at 2 mg/kg, po and 0.5 mg/kg, iv; format: ADME, organism-based, Canis lupus familiaris; how it was run: as §1
[4] = Half life in Sprague-Dawley rat at 10 mg/kg, po and 2 mg/kg, iv; format: ADME, organism-based; conditions: in vivo; how it was run: as §1
[5] = Half life in Beagle dog at 2 mg/kg, po and 0.5 mg/kg, iv; format: ADME, organism-based, Canis lupus familiaris; conditions: in vivo; how it was run: as §1
[6] = Bioavailability in Sprague-Dawley rat at 10 mg/kg, po and 2 mg/kg, iv; format: ADME, organism-based; conditions: in vivo; how it was run: as §1
[7] = Bioavailability in Beagle dog at 2 mg/kg, po and 0.5 mg/kg, iv; format: ADME, organism-based, Canis lupus familiaris; conditions: in vivo; how it was run: as §1
[8] = tested on: Rattus norvegicus; test: Dose normalised AUC in Sprague-Dawley rat at 10 mg/kg, po by LC-MS analysis; format: ADME, organism-based; set-up: dose 10 mg/kg, route oral; conditions: in vivo; how it was run: as §1
[9] = tested on: Canis familiaris; test: Dose normalised AUC in Beagle dog at 2 mg/kg, po by LC-MS analysis; format: ADME, organism-based, Canis lupus familiaris; set-up: dose 2 mg/kg, route oral; conditions: in vivo; how it was run: as §1
[10] = Solubility of the compound in water at pH 2; format: physicochemical
How it was run: (§2)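 Water solubility of the solid compound measured at pH 2 and at pH 7.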

[11] = Solubility of the compound in water at pH 7; format: physicochemical; how it was run: as §2
[12] = tested on: Human immunodeficiency virus; test: Antiviral activity against Human immunodeficiency virus harboring reverse transcriptase G190S mutant assessed as inhibition of viral replication; format: functional, organism-based
How it was run: (§3)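 Phenosense cell culture assay against a panel of clinically derived RT mutant viruses in the presence of 10% FBS. IC50 is the compound concentration blocking 50% of viral replication. Each value is the average of two determinations.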

[13] = tested on: Human immunodeficiency virus; test: Antiviral activity against Human immunodeficiency virus harboring reverse transcriptase K103N/P225H double mutant assessed as inhibition of viral replication; format: functional, organism-based; how it was run: as §3
[14] = tested on: Human immunodeficiency virus; test: Antiviral activity against Human immunodeficiency virus harboring reverse transcriptase K101E/G190A double mutant assessed as inhibition of viral replication; format: functional, organism-based; how it was run: as §3
[15] = tested on: Human immunodeficiency virus; test: Antiviral activity against Human immunodeficiency virus harboring reverse transcriptase K103N/Y181C/G190A triple mutant assessed as inhibition of viral replication; format: functional, organism-based; how it was run: as §3
[16] = tested on: Human immunodeficiency virus; test: Antiviral activity against Human immunodeficiency virus harboring reverse transcriptase K101E/Y181C/G190A triple mutant assessed as inhibition of viral replication; format: functional, organism-based; how it was run: as §3
[17] = tested on: Human immunodeficiency virus; test: Antiviral activity against Human immunodeficiency virus harboring reverse transcriptase V106A/G190A/F227L triple mutant assessed as inhibition of viral replication; format: functional, organism-based; how it was run: as §3
[18] = tested on: Human immunodeficiency virus; test: Antiviral activity against Human immunodeficiency virus harboring reverse transcriptase L100l/K103N/P225P/H triple mutant assessed as inhibition of viral replication; format: functional, organism-based; how it was run: as §3
[19] = Volume of distribution in Sprague-Dawley rat at 10 mg/kg, po and 2 mg/kg, iv; format: ADME, organism-based; conditions: in vivo; how it was run: as §1
[20] = Inhibition of Human immunodeficiency virus reverse transcriptase by SPA assay
[21] = biological target: Human immunodeficiency virus type 1 reverse transcriptase (Human immunodeficiency virus 1, UniProt Q72547, K103N); test: Inhibition of Human immunodeficiency virus reverse transcriptase K103N mutant by SPA assay
How it was run: (§4)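 Recombinant HIV-1 RT polymerase scintillation proximity assay run with mutant enzyme, reported as Ki (nM). Values are geometric means of at least two determinations, each within 2-fold of the mean; SEM is given where there were ≥3 determinations.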

[22] = biological target: Human immunodeficiency virus type 1 reverse transcriptase (Human immunodeficiency virus 1, UniProt Q72547, Y181C); test: Inhibition of Human immunodeficiency virus reverse transcriptase Y181C mutant by SPA assay; how it was run: as §4
[23] = tested on: Human immunodeficiency virus; test: Antiviral activity against Human immunodeficiency virus expressing wild type reverse transcriptase infected in human MT4 cells by p24 antigen assay in the presence of 10% FBS; format: functional; conditions: Human immunodeficiency virus 1, MT4; read-out: CIC95
How it was run: (§5)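 MT-4 human T-lymphoid cells in RPMI 1640 with either 10% FBS or 50% NHS; CIC95 taken as the concentration inhibiting virus spread/replication by >95%. Geometric mean of at least two determinations, individual values within 2-fold; SEM given when ≥3 determinations.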

[24] = tested on: Human immunodeficiency virus; test: Antiviral activity against Human immunodeficiency virus expressing reverse transcriptase K103N mutant infected in human MT4 cells by p24 antigen assay in the presence of 10% FBS; format: functional; conditions: Human immunodeficiency virus 1, MT4; read-out: CIC95
How it was run: (§6)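 Antiviral spread assay in MT-4 human T-lymphoid cells kept in RPMI 1640 with 10% FBS. Value is the CIC95, the concentration inhibiting virus replication by >95%. Reported as the geometric mean of at least two determinations, all within 2-fold of the mean. Cytotoxicity was checked up to the assay upper limit of 8.3 μM.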

[25] = tested on: Human immunodeficiency virus; test: Antiviral activity against Human immunodeficiency virus expressing reverse transcriptase Y181C mutant infected in human MT4 cells by p24 antigen assay in the presence of 10% FBS; format: functional; conditions: Human immunodeficiency virus 1, MT4; read-out: CIC95; how it was run: as §6
[26] = tested on: Human immunodeficiency virus; test: Antiviral activity against Human immunodeficiency virus expressing wild type reverse transcriptase infected in human MT4 cells by p24 antigen assay in the presence of 50% normal human serum; format: functional; conditions: Human immunodeficiency virus 1, MT4; read-out: CIC95; how it was run: as §5
[27] = tested on: MT4; test: Cytotoxicity against human MT4 cells up to 8.3 uM; format: cell-based
How it was run: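 MT-4 cells in RPMI 1640 with 10% FBS or 50% NHS, run alongside the antiviral CIC95 assay; cytotoxicity checked up to the assay upper limit of 8.3 μM.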

[28] = tested on: Human immunodeficiency virus; test: Antiviral activity against multidrug-resistant Human immunodeficiency virus assessed as inhibition of viral replication; format: functional, organism-based; how it was run: as §3
[29] = tested on: Human immunodeficiency virus; test: Antiviral activity against wild type Human immunodeficiency virus assessed as inhibition of viral replication; format: functional, organism-based
[30] = tested on: Human immunodeficiency virus; test: Antiviral activity against Human immunodeficiency virus harboring reverse transcriptase K103N mutant assessed as inhibition of viral replication; format: functional, organism-based; how it was run: as §3
[31] = tested on: Human immunodeficiency virus; test: Antiviral activity against Human immunodeficiency virus harboring reverse transcriptase Y181C mutant assessed as inhibition of viral replication; format: functional, organism-based; how it was run: as §3
[32] = tested on: Human immunodeficiency virus; test: Antiviral activity against Human immunodeficiency virus harboring reverse transcriptase L100l mutant assessed as inhibition of viral replication; format: functional, organism-based; how it was run: as §3
[33] = tested on: Human immunodeficiency virus; test: Antiviral activity against Human immunodeficiency virus harboring reverse transcriptase Y188L mutant assessed as inhibition of viral replication; format: functional, organism-based; how it was run: as §3
[34] = tested on: Human immunodeficiency virus; test: Antiviral activity against Human immunodeficiency virus harboring reverse transcriptase G190A mutant assessed as inhibition of viral replication; format: functional, organism-based; how it was run: as §3

N#Cc1cc(Cl)cc(Oc2c(Cl)ccc3c2cnn3Cc2n[nH]c3nc(N)ccc23)c1
Vd [1]: 2 L/kg | clearance [2]: 4.7 mL/min/kg | clearance [3]: 7.6 mL/min/kg | half-life [4]: 6.3 h | half-life [5]: 2.8 h | bioavailability [6]: 39% | bioavailability [7]: 32% | AUC/dose [8]: 3.64 µM·h | AUC/dose [9]: 1.33 µM·h | solubility [10]: 40 µg/mL (≈ 88.8 µM) | solubility [11]: < 0.1 µg/mL | inhibition [12]: Active | inhibition [13]: Active | inhibition [14]: Active | inhibition [15]: Active | inhibition [16]: Active | inhibition [17]: inactive | inhibition [18]: Active | Vd [19]: 2.5 L/kg | Ki [20]: 0.61 nM | Ki [21]: 1.7 nM | Ki [22]: 1.9 nM | IC95 [23]: 4.1 nM | IC95 [24]: 9.7 nM | IC95 [25]: 68 nM | IC95 [26]: 43 nM | Activity [27]: Non-toxic | inhibition [28]: Active | inhibition [29]: Active | inhibition [30]: Active | inhibition [31]: Active | inhibition [32]: Active | inhibition [33]: inactive | inhibition [34]: Active

From ChEMBL document CHEMBL1938372, “Design and synthesis of conformationally constrained inhibitors of non-nucleoside reverse transcriptase” (J Med Chem, 2011)
